Source: ChEMBL document CHEMBL3232844, “Synthesis and structure activity relationships of schweinfurthin indoles” (2014)

How the values were obtained:
Type in all cases: functional
[1] = system: HOP-92; assay: Cytotoxicity against human HOP92 cells; settings: for CC50: read-out: pLC50 (the source's name) (converted); for TGI: read-out: pTGI (converted)
Outline: (§1)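 Tested in a 60-cell-line human tumor panel screen; the read-out is growth inhibition, reported as GI50 for each cell line.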

[2] = Cytotoxicity against human EKVX cells; settings: for CC50: read-out: pLC50 (the source's name) (converted); for TGI: read-out: pTGI (converted); outline: as §1
[3] = system: NCI-H460; assay: Cytotoxicity against human NCI-H460 cells; settings: for CC50: read-out: pLC50 (the source's name) (converted); for TGI: read-out: pTGI (converted); outline: as §1
[4] = Cytotoxicity against human OVCAR3 cells; settings: for GI50: OVCAR-3; for CC50: OVCAR-3, read-out: pLC50 (the source's name) (converted); for TGI: OVCAR-3, read-out: pTGI (converted); outline: as §1
[5] = system: RPMI-8226; assay: Cytotoxicity against human RPMI8226 cells; settings: for CC50: read-out: pLC50 (the source's name) (converted); for TGI: read-out: pTGI (converted); outline: as §1
[6] = system: Malme-3M; assay: Cytotoxicity against human MALME-3M cells; settings: for CC50: read-out: pLC50 (the source's name) (converted); for TGI: read-out: pTGI (converted); outline: as §1
[7] = system: U-251; assay: Cytotoxicity against human U251 cells; settings: for CC50: read-out: pLC50 (the source's name) (converted); for TGI: read-out: pTGI (converted)
Outline: (§2)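 Cell line run as part of the 60-cell-line screening panel; growth inhibition was reported as a GI50 for each line.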

[8] = system: SK-MEL-5; assay: Cytotoxicity against human SK-MEL-5 cells; settings: for CC50: read-out: pLC50 (the source's name) (converted); for TGI: read-out: pTGI (converted); outline: as §1
[9] = system: NCI-H522; assay: Cytotoxicity against human NCI-H522 cells; settings: for CC50: read-out: pLC50 (the source's name) (converted); for TGI: read-out: pTGI (converted); outline: as §1
[10] = system: PC-3; assay: Cytotoxicity against human PC3 cells; settings: for TGI: read-out: pTGI (converted); outline: as §1
[11] = system: SK-MEL-28; assay: Cytotoxicity against human SK-MEL-28 cells; settings: for CC50: read-out: pLC50 (the source's name) (converted); for TGI: read-out: pTGI (converted); outline: as §1
[12] = system: MCF7; assay: Cytotoxicity against human MCF7 cells; settings: for TGI: read-out: pTGI (converted); outline: as §1
[13] = system: T47D; assay: Cytotoxicity against human T47D cells; settings: for CC50: read-out: pLC50 (the source's name) (converted); for TGI: read-out: pTGI (converted); outline: as §2
[14] = system: SW-620; assay: Cytotoxicity against human SW620 cells; settings: for CC50: read-out: pLC50 (the source's name) (converted); for TGI: read-out: pTGI (converted); outline: as §2
[15] = Cytotoxicity against human OVCAR5 cells; settings: for GI50: OVCAR-5; for CC50: OVCAR-5, read-out: pLC50 (the source's name) (converted); for TGI: OVCAR-5, read-out: pTGI (converted); outline: as §1
[16] = system: MOLT-4; assay: Cytotoxicity against human MOLT4 cells; settings: for CC50: read-out: pLC50 (the source's name) (converted); for TGI: read-out: pTGI (converted); outline: as §1
[17] = Cytotoxicity against human Hs578T cells; settings: Hs-578T; for TGI: read-out: pTGI (converted); outline: as §1

## CC1(C)[C@H](O)CC[C@@]2(C)Oc3c(O)cc(/C=C/c4cc(O)c5cc[nH]c5c4)cc3C[C@H]12
[1]
  GI50: 501 nM
  CC50: > 100 µM
  TGI: 5.5 µM
[2]
  GI50: 794 nM
  CC50: > 100 µM
  TGI: 16.2 µM
[3]
  GI50: 550 nM
  CC50: 6.31 µM
  TGI: 2140 nM
[4]
  GI50: 3.47 µM
  CC50: 66.1 µM
  TGI: 21.4 µM
[5]
  GI50: 15.8 nM
  CC50: 11.5 µM
  TGI: 66.1 nM
[6]
  GI50: 3020 nM
  CC50: 60.3 µM
  TGI: 17 µM
[7]
  GI50: 89.1 nM
  CC50: > 100 µM
  TGI: 20 µM
[8]
  GI50: 372 nM
  CC50: 3980 nM
  TGI: 1510 nM
[9]
  GI50: 1070 nM
  CC50: 38 µM
  TGI: 6.92 µM
[10]
  GI50: 245 nM
  LC50: 55 µM
  TGI: 4.07 µM
[11]
  GI50: 6170 nM
  CC50: > 100 µM
  TGI: > 100000 nM
[12]
  GI50: 1350 nM
  LC50: > 100 µM
  TGI: 16.2 µM
[13]
  GI50: 7.59 µM
  CC50: 83.2 µM
  TGI: 27.5 µM
[14]
  GI50: 214 nM
  CC50: 6.46 µM
  TGI: 1350 nM
[15]
  GI50: 17.8 µM
  CC50: 97.7 µM
  TGI: 53.7 µM
[16]
  GI50: 43.6 nM
  CC50: > 100 µM
  TGI: 617 nM
[17]
  GI50: 10 nM
  LC50: > 100 µM
  TGI: 427 nM

## COc1cc(/C=C/c2cc(OC)c3cc[nH]c3c2)cc2c1O[C@]1(C)CC[C@@H](O)C(C)(C)[C@H]1C2
[2]
  GI50: 537 nM
  CC50: > 100 µM
  TGI: 6.03 µM
[3]
  GI50: 380 nM
  CC50: 37.2 µM
  TGI: 2290 nM
[4]
  GI50: 1.2 µM
  CC50: 10 µM
  TGI: 3.16 µM
[5]
  GI50: 28.2 nM
  CC50: > 100 µM
  TGI: 85.1 nM
[6]
  GI50: 575 nM
  CC50: > 100 µM
  TGI: 4.9 µM
[7]
  GI50: 331 nM
  CC50: 31.6 µM
  TGI: 3.63 µM
[8]
  GI50: 178 nM
  CC50: 708 nM
  TGI: 355 nM
[9]
  GI50: 708 nM
  CC50: > 100 µM
  TGI: 2.88 µM
[10]
  GI50: 191 nM
  LC50: > 100 µM
  TGI: 1.78 µM
[11]
  GI50: 209 nM
  TGI: 776 nM
[12]
  GI50: 389 nM
  LC50: > 100 µM
  TGI: 2 µM
[13]
  GI50: 2.82 µM
  CC50: > 100 µM
  TGI: 50.1 µM
[14]
  GI50: 309 nM
  CC50: 5.5 µM
  TGI: 1350 nM
[15]
  GI50: 1 µM
  CC50: > 100 µM
  TGI: 6.03 µM
[16]
  GI50: 91.2 nM
  CC50: > 100 µM
  TGI: 490 nM
[17]
  GI50: 51.3 nM
  LC50: > 100 µM
  TGI: 776 nM

## COc1cc(/C=C/c2cc(O)c3c(CC=C(C)C)c[nH]c3c2)cc2c1O[C@]1(C)CC[C@@H](O)C(C)(C)[C@H]1C2
[1]
  GI50: 589 nM
  CC50: 50.1 µM
  TGI: 50.1 µM
[2]
  GI50: 1070 nM
  CC50: 50.1 µM
  TGI: 50.1 µM
[3]
  GI50: 417 nM
  CC50: 50.1 µM
  TGI: 50100 nM
[4]
  GI50: 13.5 µM
  CC50: 50.1 µM
  TGI: 50.1 µM
[7]
  GI50: 151 nM
  CC50: 50.1 µM
  TGI: 50.1 µM
[8]
  GI50: 158 nM
  CC50: 1820 nM
  TGI: 575 nM
[10]
  GI50: 229 nM
  LC50: 50.1 µM
  TGI: 50.1 µM
[11]
  GI50: 550 nM
  CC50: 50.1 µM
  TGI: 1910 nM
[12]
  GI50: 355 nM
  LC50: 50.1 µM
  TGI: 3.63 µM
[13]
  GI50: 5.25 µM
  CC50: 50.1 µM
  TGI: 31.6 µM
[14]
  GI50: 447 nM
  CC50: 10.7 µM
  TGI: 1740 nM
[15]
  GI50: 15.1 µM
  CC50: 50.1 µM
  TGI: 50.1 µM
[16]
  GI50: 170 nM
  CC50: 50.1 µM
  TGI: 50100 nM
[17]
  GI50: 70.8 nM
  LC50: 50.1 µM
  TGI: 1000 nM
